Measurements from PubChem BioAssay AID624068 (Broad Institute, 2012).
Records with an inconclusive call do not appear.

Test system: S. cerevisiae W303 JC-1 mitochondrial potential, flow cytometry
Experiment: JC-1 mitochondrial potential loss in yeast – flow cytometry, single point, dry powder, mechanism study for C. glabrata antifungal project (AID 624068)
Settings: at 1 µM; active compounds read high
In short: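 Assay system: S. cerevisiae W303-1a yeast | Input: Starting culture density OD600 0.1 | Buffer or medium: Glucose SD-CSM medium | Probe or stimulus: JC-1 membrane potential dye, 1 µg/mL final | Timing: 90 min pre-growth at 30 °C, 4 h compound exposure | Technique: JC-1 flow cytometry, 488 nm excitation | Control set: Antimycin A 10 µM plus negative controls for calibration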

Structure (SMILES): CCOC(=O)N1C(=O)C2(CCCCC2)N(c2ccc(C)cc2)C1=S
- mitochondrial depolarization score: 27.8
